Data set [1] has as its target Mu-type opioid receptor (Homo sapiens) (UniProt P35372). As to the kind of experiment: Agonist activity at human mu opioid receptor expressed in CHO cell membranes at 10 uM incubated for 60 mins by [35S]GTPgammaS binding assay. It is filed as functional. The essentials: (§1)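 CHO cell membranes expressing human κ (20 µg), µ (10 µg) or δ (7 µg) opioid receptor. Test compound at 10 µM final, with 10 µM GDP and 0.1 nM [35S]GTPγS in HEPES pH 7.4 buffer containing NaCl, MgCl2, EDTA, DTT and BSA. Incubated 60 min at 22 °C with shaking, then filtered and counted. Nonspecific binding defined with 10 µM unlabeled GTPγS.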
On the technique in general: GTPγS is a poorly hydrolysed GTP analogue; its binding reports G protein activation.

Data set [2] has as its target Delta-type opioid receptor (Homo sapiens) (UniProt P41143). Briefly: Agonist activity at human delta opioid receptor expressed in CHO cell membranes at 10 uM incubated for 60 mins by [35S]GTPgammaS binding assay. The class given is functional. The essentials: as §1
In data set [3] the target is Kappa-type opioid receptor (Homo sapiens) (UniProt P41145). Briefly: Agonist activity at human kappa opioid receptor expressed in CHO cell membranes at 10 uM incubated for 60 mins by [35S]GTPgammaS binding assay. The class given is functional. The essentials:
as §1

A short description of data set [4]: Clearance in Sprague-Dawley rat plasma at 5 mg/kg, sc measured after 1 to 168 hrs post dose by LC/MS-MS method. It is filed as ADME, organism-based. The method in brief: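 Male Sprague Dawley rats, 10 weeks old, single subcutaneous 5 mg/kg dose at 1 mL/kg. Three rats per timepoint were killed by CO2 at 1, 4, 24, 72 and 168 h. Cardiac blood went into K3EDTA and was spun to plasma. Brains were homogenized 1:5 in 50:50 ethanol:water. Methanol precipitation used buspirone as internal standard. Analysis was by LC/MS-MS on C8 reverse phase. Parameters were taken from the apparent terminal elimination phase.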

Data set [5] concerns the target Delta-type opioid receptor (Homo sapiens) (UniProt P41143). The settings on record: CHO.
The nature of data set [6]: Half life in Sprague-Dawley rat plasma at 5 mg/kg, sc measured after 1 to 168 hrs post dose by LC/MS-MS method. It is filed as ADME, organism-based. The settings on record: in vivo. The method in brief: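 Male Sprague Dawley rats, 10 weeks old, single subcutaneous 5 mg/kg dose at 1 mL/kg. Cardiac blood went into K3EDTA and was spun to plasma. Brains were homogenized 1:5 in 50:50 ethanol:water. Methanol precipitation used buspirone as internal standard. Analysis was by LC/MS-MS on C8 reverse phase. Parameters were taken from the apparent terminal elimination phase.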

The conditions of data set [7]: rat, in vivo, sc, 5 mg/kg.
The target in data set [8] is Mu-type opioid receptor (Homo sapiens) (UniProt P35372). The settings on record: CHO.
Sequence of Mu-type opioid receptor (Homo sapiens) (P35372 whole entry): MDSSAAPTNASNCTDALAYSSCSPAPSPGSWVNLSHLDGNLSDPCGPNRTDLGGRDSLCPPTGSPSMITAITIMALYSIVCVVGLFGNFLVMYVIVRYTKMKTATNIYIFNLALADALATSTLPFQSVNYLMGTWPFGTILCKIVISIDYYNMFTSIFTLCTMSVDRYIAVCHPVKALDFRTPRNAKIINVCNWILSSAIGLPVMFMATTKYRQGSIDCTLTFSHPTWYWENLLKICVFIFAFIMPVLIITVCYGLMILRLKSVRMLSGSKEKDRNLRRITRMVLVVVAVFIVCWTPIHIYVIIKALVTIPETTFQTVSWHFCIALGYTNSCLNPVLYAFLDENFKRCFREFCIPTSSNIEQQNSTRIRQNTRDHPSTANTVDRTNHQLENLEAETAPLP

Active and inactive are the calls of the source. The rule behind the calls is not given here. Bounds are passed on as bounds.

Experimental findings from ChEMBL document CHEMBL4145657 (J Med Chem, 2018) are described below.

Sequence of Delta-type opioid receptor (Homo sapiens) (P41143 whole entry): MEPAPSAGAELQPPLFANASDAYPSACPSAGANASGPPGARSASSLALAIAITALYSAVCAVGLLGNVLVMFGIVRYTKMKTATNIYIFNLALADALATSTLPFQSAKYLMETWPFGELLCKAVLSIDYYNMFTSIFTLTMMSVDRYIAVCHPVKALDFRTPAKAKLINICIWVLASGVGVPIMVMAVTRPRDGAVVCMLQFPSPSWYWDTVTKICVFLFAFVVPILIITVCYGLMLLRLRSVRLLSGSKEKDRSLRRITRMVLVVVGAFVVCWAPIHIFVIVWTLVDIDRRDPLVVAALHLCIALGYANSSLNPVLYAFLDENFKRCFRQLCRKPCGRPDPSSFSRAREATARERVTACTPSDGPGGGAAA
Sequence of Kappa-type opioid receptor (Homo sapiens) (P41145 whole entry): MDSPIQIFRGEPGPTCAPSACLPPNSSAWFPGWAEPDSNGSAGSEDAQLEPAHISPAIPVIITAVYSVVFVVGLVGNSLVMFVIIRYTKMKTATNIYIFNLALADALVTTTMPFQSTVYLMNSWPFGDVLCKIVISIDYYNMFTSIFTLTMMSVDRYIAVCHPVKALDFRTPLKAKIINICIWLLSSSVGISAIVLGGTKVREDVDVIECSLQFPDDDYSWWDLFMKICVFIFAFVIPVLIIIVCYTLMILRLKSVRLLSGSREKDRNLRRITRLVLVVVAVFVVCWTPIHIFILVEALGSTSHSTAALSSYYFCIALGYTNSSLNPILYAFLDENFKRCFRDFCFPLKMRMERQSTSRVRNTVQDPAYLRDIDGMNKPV

Consider `O=C(N[C@H](CC1CCCCC1)C1CC1)[C@H]1Cc2ccc(O)cc2CN1`, for which the outcome in data set [1], in data set [2] and in data set [3] was inactive.
`CC(C)[C@@H](CC1CCCC1)NC(=O)[C@H]1Cc2ccc(C(N)=O)cc2CN1`: the outcome in data set [1], in data set [2] and in data set [3] was inactive.
For `CC(C)[C@@H](CC1CCCCC1)NC(=O)[C@H]1Cc2ccc(C(N)=O)cc2CN1`, the outcome in data set [1], in data set [2] and in data set [3] was inactive. The apparent clearance (CL/F) (usually the apparent clearance, not corrected for the fraction that reaches the circulation) in data set [4] was 71.2 mL/min/kg.
Consider `CC(C)[C@@H](CC1CCCCC1)NC(=O)[C@H]1Cc2ccc(O)cc2CN1C`, for which the result in data set [1], in data set [2] and in data set [3] was inactive.
Consider `COc1ccc2c(c1)CN[C@@H](C(=O)N[C@H](CC1CCCCC1)C(C)C)C2`, for which the outcome in data set [1], in data set [2] and in data set [3] was inactive.
For `CC(C)[C@H](CC1CCCCC1)NC(=O)[C@@H]1Cc2ccc(O)cc2CN1`, the result in data set [1], in data set [2] and in data set [3] was inactive. The compound also registered a Ke in data set [5] of over 3000 nM.
Take `O=C(N[C@H](CC1CCCCC1)c1ccccc1)[C@H]1Cc2ccc(O)cc2CN1`: the outcome in data set [1], in data set [2] and in data set [3] was inactive.
As to `CC(C)[C@@H](CC1CCC1)NC(=O)[C@H]1Cc2ccc(O)cc2CN1`, the result in data set [1], in data set [2] and in data set [3] was inactive.
With `CC(C)[C@@H](CC1CCCCC1)NC(=O)[C@H]1Cc2ccc(F)cc2CN1`, the outcome in data set [1], in data set [2] and in data set [3] was inactive.
For the compound `CC(C)[C@@H](CC1CCCCC1)NC(=O)[C@H]1Cc2ccc(O)cc2CN1`, the result in data set [1], in data set [2] and in data set [3] was inactive. Further, the t1/2 in data set [6] amounted to 34.2 h. In data set [4], this compound gave an apparent clearance (CL/F) of 98.6 mL/min/kg. For the same compound, the Tmax (in general, the time from dosing to the highest level) in data set [7] worked out at 1 h.
Take `CC(C)[C@@H](CC1CCCCCC1)NC(=O)[C@H]1Cc2ccc(O)cc2CN1`: the result in data set [1], in data set [2] and in data set [3] was inactive.
As for `CC(C)[C@@H](CC1CCCC1)NC(=O)[C@@]1(C)Cc2ccc(O)cc2CN1`, the outcome in data set [1], in data set [2] and in data set [3] was inactive.
Turning to `CC(C)[C@@H](CC1CCCC1)NC(=O)[C@H]1Cc2ccc(O)cc2CN1`, the result in data set [1], in data set [2] and in data set [3] was inactive. This compound also returned a t1/2 in data set [6] of 32.1 h. In data set [4], this compound gave an apparent clearance (CL/F) of 130 mL/min/kg. For the same compound, the Ke in data set [5] worked out at 1570 nM; in data set [8] it was 344 nM.
Regarding `CC(C)[C@H](CC1CCCCC1)NC(=O)[C@H]1Cc2ccc(O)cc2CN1`, the result in data set [1], in data set [2] and in data set [3] was inactive. In data set [5], this compound gave a Ke of over 3000 nM.
With `CC(C)[C@@H](CC1CCCCC1)NC(=O)[C@H]1Cc2ccccc2CN1`, the result in data set [1], in data set [2] and in data set [3] was inactive.
Turning to `O=C(N[C@H](CC1CCCC1)C1CC1)[C@H]1Cc2ccc(O)cc2CN1`, the outcome in data set [1], in data set [2] and in data set [3] was inactive.
In the case of `O=C(NCCC1CCCCC1)[C@H]1Cc2ccc(O)cc2CN1`, the result in data set [1], in data set [2] and in data set [3] was inactive.
As to `CC(C)[C@@H](CN1CC[C@@](C)(c2cccc(O)c2)[C@@H](C)C1)NC(=O)[C@H]1Cc2ccc(O)cc2CN1` [JDTIC], the t1/2 in data set [6] was determined as 28.4 h.
For the compound `CC1CCC(C[C@@H](NC(=O)[C@H]2Cc3ccc(O)cc3CN2)C(C)C)CC1` (some centres undefined), the result in data set [1], in data set [2] and in data set [3] was inactive.
Consider `CC(C)[C@@H](CC1CCCCC1)NC(=O)[C@@H]1Cc2ccc(O)cc2CN1`, for which the outcome in data set [1], in data set [2] and in data set [3] was inactive. In data set [5], the Ke was over 3000 nM.
